# Compounds with a hit are over-represented: about 4.5% of the library has one in this group of screens.
# CHOP inh: inhibitors of CHOP promoter induction, primary screen, cell-based, unfolded protein response, luciferase reporter | 220,000 compounds, 3.8% hits | CHO-K1 CHOP-promoter luciferase, tunicamycin-induced, 15-18 h | AID 2732, 2010 | inhibition, % at 10 µM;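 active = compounds that reduced the stress-induced luciferase reporter signal by more than about 70% of percent inhibition, limit read from the data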;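 also: 0% = tunicamycin plus vehicle and 100% = wells without tunicamycin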
# XBP1 UPR activ: activators of adaptive XBP1 UPR arm, primary screen, cell-based, CHO-XBP1 luciferase reporter, luminescence, uHTS. IRE1-XBP1 UPR activation; percent of tunicamycin response, DMSO as zero. activation, % at 20 µM. 330,000 compounds, 0.33% hits. AID 463104, 2010;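 active = versus positive control, 20 µM dose yields 30% or more activation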;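 also: 100% = tunicamycin at 10 µg/mL and 0% = DMSO only wells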
#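 Material: CHO cell line with stable XBP1 luciferase reporter; schedule: 16-18 h cell attachment at 37 °C, then 6 h compound exposure; signal: glow luminescence from Steady-Glo reagent; medium: serum-containing F12 medium, 10% FBS; benchmarks: tunicamycin 10 µg/mL and vehicle-only wells; read-out: percent activation relative to tunicamycin reference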
# HCV NS3 hel inh: inhibitors of HCV NS3 helicase, primary screen, biochemical, Cy5 molecular beacon fluorescence; Hepatitis C virus NS3 helicase; NS3 helicase DNA unwinding; inhibition, % at 10.9 µM; 290,000 compounds, 0.56% hits;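 active = inhibition above the mean of all tested compounds plus 3 SD, set per campaign, cut at about 35% in these data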;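 also: 0% = DMSO wells and 100% = thioflavine S control wells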
#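 Test system: hepatitis C virus NS3 helicase domain fragment enzyme. Also added: annealed dual-labelled DNA beacon duplex, ATP-started. Timing: 60 min unwinding reaction at 25 °C after ATP addition. Technique: Cy5 fluorescence. Measure: % inhibition of unwinding.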
# CHOP UPR activ: activators of apoptotic CHOP UPR arm, primary screen, cell-based, CHO-CHOP luciferase reporter, luminescence, uHTS | UPR activation; percent of tunicamycin response over DMSO baseline | activation, % at 10 µM | 330,000 compounds, 0.34% hits;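 active = at 10 µM dose, activation of 40% or more, normalized to positive control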;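 also: 100% = tunicamycin at 10 µg/mL and 0% = DMSO alone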
#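 Test system: CHO-CHOP cells, stable luciferase reporter of PERK-eIF2a-CHOP signalling | Quantity: 500 CHO-CHOP cells per well | Buffer or medium: F12 plus 10% serum | Compound dosing: 10 µM single point, 0.5% DMSO | Schedule: 6 h compound treatment, 37 °C | Signal: Luciferase luminescence | Control set: Tunicamycin high control, DMSO low control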
# PfM18AAP inh: PfM18AAP inhibitors, malaria aminopeptidase, primary screen, biochemical, QFRET, recombinant enzyme; H-Glu-NHMec fluorogenic cleavage; inhibition, % at 7.35 µM; 290,000 compounds, 1.2% hits; AID 1822, 2009;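 active = inhibition above the campaign mean inhibition over all tested compounds plus 3 SD, cut at about 28% in these data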;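 also: 0% = plate median of test compound wells and 100% = 2 mM ZnCl2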
# p97 ATPase inh: inhibitors of human p97 ATPase, primary screen, biochemical. recombinant p97 ATPase, Kinase-Glo ATP luminescence, 3 h. inhibition, % at 8 µM. 220,000 compounds, 0.42% hits. AID 1481, 2009; in the data active = inhibition above about 15%;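 also: 0% = DMSO vehicle and 100% = wells lacking enzyme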
# UPR CHOP confirm: activators of apoptotic CHOP UPR arm, confirmation, cell-based, CHO-CHOP luciferase reporter, single concentration | activation, % at 10 µM | shares compounds with CHOP UPR activ | CHO-CHOP cells, CHOP-luciferase reporter luminescence; percent of tunicamycin response, DMSO as zero | 1,000 compounds, 64% hits; in the data active = activation above about 33%;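 also: 0% = DMSO wells and 100% = tunicamycin 10 µg/mL wells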
# Active calls of the source: *; nt = no result given.
SMILES,CHOP inh,XBP1 UPR activ,HCV NS3 hel inh,CHOP UPR activ,PfM18AAP inh,p97 ATPase inh,UPR CHOP confirm
CCCCn1c(N)c(N(Cc2ccccc2OC)C(=O)c2cc(CC)c(C)s2)c(=O)[nH]c1=O,nt,-3,nt,1,nt,nt,nt
CC(OC(=O)C1CCN(S(=O)(=O)c2ccc(Cl)cc2)CC1)C(=O)NC1CCCCC1C (centres undefined),nt,1,-4,1,-2,nt,nt
Cc1ccc(S(=O)(=O)NC2OC(=O)C(Cl)=C2Cl)cc1 (centres undefined),-78,-5,7,63*,14,-3,15
O=C(/C=C/c1c(F)cccc1Cl)c1ccc(O)cc1,-79,-3,-10,60*,-2,12,2
CC1(C)Cc2c(sc(NC(=O)COc3ccc(Cl)cc3Cl)c2C(N)=O)C(C)(C)N1,nt,-4,-44,3,-1,nt,nt
CC(=O)N(C1CC(C)C(C#N)(C#N)C1(C#N)C#N)N(C)C (centres undefined),92*,-7,12,72*,-6,1,-9
COc1ccc(CCN2CCC(Nc3nc4ccccc4n3Cc3ccc(F)cc3)CC2)cc1,nt,4,-77,56*,0,-5,44*
COc1ccc2c(c1)CCc1c(C(=O)Nc3cc(C)n(Cc4ccc(Cl)cc4)n3)noc1-2,93*,142*,13,107*,0,4,121*
COC(=O)c1ccc(C(=O)OC)c(NC(=O)CSc2cccc[n+]2[O-])c1,-64,19,1,87*,12,2,122*
O=C(c1cccs1)N1CCN(Cc2ccccc2[N+](=O)[O-])CC1,5,-1,-15,1,7,2,nt
Cn1nnnc1Sc1ncnc2scc(-c3ccc(-c4ccccc4)cc3)c12,nt,0,nt,5,nt,nt,nt
COc1ccc(-n2nc(C#N)c(Cl)cc2=O)cc1,101*,-6,3,149*,-6,8,73*
Cc1ccc(-c2nnc(SCC(=O)Nc3nc4c(s3)CCCC4)n2C)cc1,42,4,-7,2,7,5,nt
CCN(CC)Cc1c(O)ccc2c1O/C(=C\C=C\c1ccccc1)C2=O,0,-1,-40,69*,7,-2,2
O=C(NCCC1CCCCN1S(=O)(=O)c1cccs1)C(=O)Nc1cccc(F)c1 (centres undefined),nt,3,nt,1,nt,nt,nt
Cc1ccc(S(=O)(=O)N2CCN(C(=O)/C=C/c3ccccc3)CC2)cc1C,nt,-4,nt,3,nt,nt,nt
O=C(NCC(=O)N1CCN(c2ccccc2)CC1)c1ccco1,nt,-2,1,2,-7,nt,nt
O=C(NC(=S)Nc1ccccc1F)c1ccc(Br)o1,-19,4,11,5,10,2,nt
Cc1cc(NC(=O)CCC(=O)N(c2ccc(F)cc2)C(C(=O)NC2CCCC2)c2cccnc2)no1 (centres undefined),nt,-2,6,-2,-1,nt,nt
CNC(=S)N(CCc1c(C)[nH]c2ccc(OC)cc12)Cc1ccco1,nt,2,-6,0,-4,nt,nt
O=C(/C=C/c1ccc2c(c1)OCO2)NCCS(=O)(=O)N1CCN(c2ccc(F)cc2)CC1,nt,0,nt,2,nt,nt,nt
COc1cc(/C=C/C(=O)N2C(=O)c3cccc(N)c3C2=O)cc(OC)c1OC,94*,4,2,68*,7,8,53*
CCCC(=O)NC(c1ccccc1)c1ccc2cccnc2c1O (centres undefined),nt,3,18,51*,7,nt,26
COc1ccc(-c2cc3ccccc3oc2=O)cc1NC(=S)NC(=O)c1ccc2c(c1)OCCO2,-13,198*,10,87*,-4,4,55*
